The record followed here is ChEMBL document CHEMBL4229388, “Repositioning of the antipsychotic trifluoperazine: Synthesis, biological evaluation and in silico study of trifluoperazine analogs as anti-glioblastoma agents” (Eur J Med Chem, 2018).

For orientation: EC50 means the concentration that produces a half-maximal response. As usually defined, the IC50 is the concentration at which inhibition is half-maximal.

Calls of active or inactive are those of the source. No cut-off for these calls is given here.

Data set [1] deals with U-87 MG. The data set can be described thus: Induction of intracellular Ca2+ level in human U87MG cells at 1 to 100 uM by Fura-2 AM dye-based assay relative to trifluoperazine. The data set is classed as functional, U-87MG ATCC. In outline: (§1)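 U87MG cells or neural stem cells (NSCs) were loaded with 5 μM Fura-2 AM plus 1 μM pluronic acid for 40 min at room temperature. Recording was in HEPES-buffered saline at pH 7.3 with 2 mM CaCl₂. Compounds were applied by bath at 1, 3, 10, 30 or 100 μM. Emission at 510 nm was imaged under 340/380 nm excitation, and the ratio was calculated. Peak amplitude was taken relative to the 0–50 s baseline. Dose–response curves gave EC₅₀ and efficacy.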

The subject of data set [2] is U-87 MG. The data set can be described thus: Antitumor activity against human U87MG cells xenografted in BALB/c mouse assessed as increase in mouse survival at 5 mg/kg, ip administered for 21 days with 24 hrs resting period followed by treatment discontinuation and measured on day 39. It counts as functional, U-87MG ATCC. In outline:
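Orthotopic model in athymic BALB/c nu/nu mice: U87MG cells (2.5 × 10⁵ in 5 μL) injected into the left frontal lobe (2 mm lateral to bregma, 0.5 mm anterior, 3.5 mm deep). From day 3, drug was given i.p. at 5 mg/kg/day or 0.9% saline to controls (n = 10 each) for 21 days. Mice were monitored daily and sacrificed when moribund; survival curves were compared by log-rank test.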

Data set [3] relates to U-87 MG. Description: Induction of intracellular Ca2+ level in human U87MG cells at 1 to 100 uM by Fura-2 AM dye-based assay relative to control. The data set is classed as functional, U-87MG ATCC. The gist of the method:
as §1

Data set [4] is described as follows: Selectivity ratio of efficacy for induction of intracellular Ca2+ level in human U87MG cells at 1 to 100 uM to efficacy for induction of intracellular Ca2+ level in human NSC cells at 1 to 100 uM. The data set is classed as functional.
Data set [5] concerns U-87 MG. Description: Antitumor activity against human U87MG cells xenografted in BALB/c mouse assessed as reduction in tumor size at 5 mg/kg/day, ip administered for 21 days with 24 hrs resting period followed by treatment discontinuation till day 39 by hematoxylin and eosin staining based confocal microscopic analysis relative to control. More on the design: scale not given: the % may be the effect or the level left. It counts as functional, U-87MG ATCC. The gist of the method: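 Athymic BALB/c nu/nu mice given intracranial U87MG cells (2.5 × 10⁵ cells in 5 μL) into the left frontal lobe (2 mm lateral from bregma, 0.5 mm anterior, 3.5 mm deep). Treatment began on day 3: 5 mg/kg/day i.p., or 0.9% saline for controls (n = 10 each). Dosing ran 21 days, then stopped until day 39. Brains were fixed in 4% PFA, paraffin-embedded, cut at 5 μm and H&E-stained. Tumor volume = [major axis × (minor axis)²]/2.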
In general terms: In xenograft studies the graft and the host belong to different species.

The test system of data set [6] is U-87 MG. Description: Potency index, ratio of trifluoperazine IC50 to test compound IC50 for human U87MG cells. It counts as functional, U-87MG ATCC.
Data set [7] deals with NSC. Description: Induction of intracellular Ca2+ level in human NSC cells at 1 to 100 uM by Fura-2 AM dye-based assay relative to control. It counts as cell-based. The following applies: read-out: Efficacy. In outline:
as §1

Data set [8] has as its system U-87 MG. Description: Cytotoxicity against human U87MG cells assessed as reduction in cell viability at 1 to 20 uM after 24 hrs by MTT assay relative to control. It counts as functional, U-87MG ATCC. In outline:
(§2)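 Cells were grown in DMEM with 10% FBS and penicillin/streptomycin at 37 °C and 5% CO₂, and used up to passage 20. They were seeded at 1.5 × 10³ cells/well, allowed to attach for 24 h, then treated with vehicle or compound diluted in complete medium for 24 h. MTT reagent was added for 2 h. Viability is expressed relative to cell numbers at initial time. n = 16; one-way ANOVA.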

Data set [9] deals with U-87 MG. The data set can be described thus: Induction of intracellular Ca2+ level in human U87MG cells by Fura-2 AM dye-based assay. It counts as functional, cell-based, U-87MG ATCC. In outline: as §1
The test system of data set [10] is U-87 MG. Description: Cytotoxicity against human U87MG cells assessed as reduction in cell viability after 24 hrs by MTT assay. It counts as functional, cell-based, U-87MG ATCC. The gist of the method:
as §2
On the technique in general: Tetrazolium assays rely on reduction of a dye to a coloured formazan, in cell work by metabolically active cells.

Data set [11] deals with Mus musculus. Description: Toxicity in BALB/c mouse xenografted with human U87MG cells assessed as induction of neurologic deficits at 5 mg/kg/day, ip administered for 21 days with 24 hrs resting period followed by treatment discontinuation till day 39. It counts as organism-based. The following applies: in vivo. The gist of the method:
(§3)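 Same U87MG orthotopic xenograft mice: 5 mg/kg/day i.p. from day 3 for 21 days, or saline (n = 10 each), with dosing stopped until day 39. Mice were checked daily for general appearance, behavioral changes and neurologic deficits, including parkinsonism and extrapyramidal signs.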

A short description of data set [12]: Potency index, ratio of trifluoperazine IC50 to test compound IC50 for human GBL28 cells. It counts as functional.
In data set [13] the test system is U-87 MG. The data set can be described thus: Induction of intracellular Ca2+ level in human U87MG cells at 100 uM by Fura-2 AM dye-based assay relative to trifluoperazine. The following applies: U-87MG ATCC. It counts as functional, cell-based. In outline: as §1
Data set [14] has as its system Mus musculus. Description: Toxicity in BALB/c mouse xenografted with human U87MG cells assessed as effect on behavioral changes at 5 mg/kg/day, ip administered for 21 days with 24 hrs resting period followed by treatment discontinuation till day 39. The data set is classed as organism-based. The following applies: in vivo. The gist of the method: as §3
In data set [15] the test system is NSC. The data set can be described thus: Induction of intracellular Ca2+ level in human NSC cells at 100 uM by Fura-2 AM dye-based assay. It counts as cell-based. The gist of the method:
as §1

For data set [16], the system named is Mus musculus. The data set can be described thus: Toxicity in BALB/c mouse xenografted with human U87MG cells assessed as effect on general appearance at 5 mg/kg/day, ip administered for 21 days with 24 hrs resting period followed by treatment discontinuation till day 39. The data set is classed as organism-based. The settings on record: in vivo. In outline:
as §3

Data set [17] can be described thus: Cytotoxicity against human GBL28 cells assessed as reduction in cell viability after 24 hrs by MTT assay. The data set is classed as functional, cell-based. The gist of the method: as §2
For data set [18], the system named is NSC. The data set can be described thus: Cytotoxicity against human NSC cells assessed as reduction in cell viability at 1 to 20 uM after 24 hrs by MTT assay relative to control. It counts as cell-based. In outline:
as §2

Data set [19] in a line: Cytotoxicity against human GBL28 cells assessed as reduction in cell viability at 1 to 20 uM after 24 hrs by MTT assay relative to control. The data set is classed as functional. In outline:
as §2

Data set [20] concerns NSC. Description: Cytotoxicity against human NSC cells assessed as reduction in cell viability after 24 hrs by MTT assay. It counts as cell-based. The gist of the method: as §2

Compound `FC(F)(F)c1ccc2c(c1)N(CCCCN1CCN(c3ccccc3)CC1)c1ccccc1S2` showed an Activity in the data set with U-87 MG [1] of 94%.
As for `CC1CCN(CCCCN2c3ccccc3Sc3ccc(C(F)(F)F)cc32)CC1`, in the data set on U-87 MG [1], the Activity is given as 93%.
On to `CN1CCCN(CCCCN2c3ccccc3Sc3ccc(C(F)(F)F)cc32)CC1`, for which the Activity in the data set on U-87 MG [1] stood at 107%.
Same read-out and setting: in the case of `CC1CCN(CCCN2c3ccccc3Sc3ccc(Cl)cc32)CC1` it was 88%.
Compound `FC(F)(F)c1ccc2c(c1)N(CCCN1CCNCC1)c1ccccc1S2` yielded an Activity with U-87 MG [1] of 108%.
Regarding `FC(F)(F)c1ccc2c(c1)N(CCCCN1CCC(N3CCCC3)CC1)c1ccccc1S2`, the Survival in the data set with U-87 MG [2] was 6 days. In addition, the Efficacy was determined as 100% in the data set on U-87 MG [3], 82% in the data set on U-87 MG [8], 45% in the data set on NSC [18] and 85% in data set [19]. Moreover, the Ratio in [4] came to 2. For the same compound, the Activity in the data set with U-87 MG [5] was 88%; in the data set with Mus musculus [11], “Non-Toxic”; in the data set on Mus musculus [14] it was “Non-Toxic”; in the data set on NSC [15], “Non-Toxic”; in the data set on Mus musculus [16], “Non-Toxic”; with U-87 MG [1], 134%. For the same compound, the “Ratio IC50” value (in the data set with U-87 MG [6]; in [12]) was 4 - 5 in each case. For the same compound, the Emax in the data set with NSC [7] came out at 50%. The same compound gave a 50% effective concentration (EC50) in the data set with U-87 MG [9] of 6.2 µM. In addition, the values for the 50% inhibitory concentration (IC50) (with U-87 MG [10]; in data set [17]; in the data set on NSC [20]) were 2.3 µM, 2.2 µM and 3.2 µM, respectively. Further, the result in the data set with U-87 MG [13] was Active.
On to `CC1CCN(CCCCN2c3ccccc3Sc3ccc(F)cc32)CC1`, for which the Activity in the data set on U-87 MG [1] came to 110%.
For the compound `CN1CCN(CCCN2c3ccccc3Sc3ccc(C(F)(F)F)cc32)CC1` [TRIFLUOPERAZINE], the Efficacy was 79% in the data set on U-87 MG [3], 82% in the data set with U-87 MG [8], 21% with NSC [18] and 85% in data set [19]. The same compound gave an EC50 with U-87 MG [9] of 13.5 µM. Moreover, the results for the 50% inhibitory concentration (IC50) (with U-87 MG [10]; in [17]; in the data set with NSC [20]) were 9.9 µM, 10.2 µM and 10.1 µM, respectively. In addition, the Activity result with NSC [15] is on record as “Non-Toxic”.
On to `FC(F)(F)c1ccc2c(c1)N(CCCCN1CCC(N3CCOCC3)CC1)c1ccccc1S2`, for which the figures for the Efficacy (with U-87 MG [8]; with NSC [18]; in data set [19]) were 82%, 21% and 85%, respectively. Moreover, the concentration giving a half-maximal response (EC50) with U-87 MG [9] came to 19.9 µM. For the same compound, the IC50 in the data set with U-87 MG [10] was 7.1 µM; in data set [17] it was 6.5 µM; in the data set on NSC [20], 5.6 µM. In the data set on U-87 MG [13], the result was Active. Also, the Activity result in the data set on NSC [15] is given as “Non-Toxic”; with U-87 MG [1], 120%.
With `FC(F)(F)c1ccc2c(c1)N(CCCCN1CCC(N3CCCCC3)CC1)c1ccccc1S2`, the “Ratio IC50” value (in the data set on U-87 MG [6]; in [12]) was 4 - 5 in each case. Besides, the Efficacy is given as 82% in the data set with U-87 MG [8], 43% in the data set with NSC [18] and 85% in data set [19]. Further, the half-maximal effective concentration (EC50) in the data set on U-87 MG [9] came to 6.7 µM. For the same compound, the IC50 in the data set on U-87 MG [10] is 2.2 µM; in data set [17] it was 2.1 µM; with NSC [20], 3.1 µM. The result with U-87 MG [13] was Active. In addition, the Activity entry is on record as “Non-Toxic” in the data set with NSC [15] and 123% in the data set on U-87 MG [1].
`FC(F)(F)c1ccc2c(c1)N(CCCN1CCC(N3CCCC3)CC1)c1ccccc1S2` showed an Activity with U-87 MG [1] of 72%.
`CSc1ccc2c(c1)N(CCCN1CCC(C)CC1)c1ccccc1S2` showed an Activity in the data set on U-87 MG [1] of 76%.
As to `CSc1ccc2c(c1)N(CCCCN1CCC(C)CC1)c1ccccc1S2`, the Activity in the data set with U-87 MG [1] stood at 72%.
Still for that read-out and setting: the same measure for `Clc1ccc2c(c1)N(CCCCN1CCC(N3CCCC3)CC1)c1ccccc1S2`: 101%; for `CC1CCN(CCCN2c3ccccc3Sc3ccc(C(F)(F)F)cc32)CC1`: 83%.
